Laboratory results taken from ChEMBL document CHEMBL4152256, “Structure-activity relationship of new antimalarial 1-aryl-3-susbtituted propanol derivatives: Synthesis, preliminary toxicity profiling, parasite life cycle stage studies, target exploration, and targeted delivery” (Eur J Med Chem, 2018).

Key:
Plasmodium falciparum [1] = assay: Antiplasmodial activity against multidrug-resistant Plasmodium falciparum FCR-3 by [3H]-hypoxanthine incorporation assay; assay type: functional, organism-based, FCR-3/Gambia; settings: Plasmodium falciparum, FCR-3/Gambia
Procedure, shortened: (§1)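 Blood-stage P. falciparum 3D7 and FCR-3 were tested by a modified [3H]-hypoxanthine incorporation assay. Chloroquine was the reference in all runs.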

Plasmodium falciparum [2] = assay: Antiplasmodial activity against chloroquine-sensitive Plasmodium falciparum 3D7 by [3H]-hypoxanthine incorporation assay; assay type: functional, organism-based; settings: Plasmodium falciparum, 3D7; procedure, shortened: as §1
[3] = Cytotoxicity against human HepG2A16 cells by MTT assay; assay type: cell-based; settings: HepG2A16 cells
Procedure, shortened: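 MTT viability assay on HepG2-A16 cells, giving CC50 values.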

[4] = Genotoxicity in Salmonella typhimurium TA1535 harboring pSK1002 assessed as survival at 0.063 mg/ml in absence of Sprague-Dawley rat liver S9 fraction after by SOS/umu assay relative to control; assay type: toxicity, organism-based; settings: salmonella enterica subsp. enterica serovar typhimurium, read-out: Survival
[5] = Genotoxicity in Salmonella typhimurium TA1535 harboring pSK1002 assessed as umu gene induction at 0.063 mg/ml in absence of Sprague-Dawley rat liver S9 fraction after by SOS/umu assay relative to control; assay type: toxicity, organism-based; settings: salmonella enterica subsp. enterica serovar typhimurium, read-out: FC
[6] = Genotoxicity in Salmonella typhimurium TA1535 harboring pSK1002 assessed as survival at 0.063 mg/ml in presence of Sprague-Dawley rat liver S9 fraction after by SOS/umu assay relative to control; assay type: toxicity, organism-based; settings: salmonella enterica subsp. enterica serovar typhimurium, read-out: Survival
[7] = Genotoxicity in Salmonella typhimurium TA1535 harboring pSK1002 assessed as umu gene induction at 0.063 mg/ml in presence of Sprague-Dawley rat liver S9 fraction after by SOS/umu assay relative to control; assay type: toxicity, organism-based; settings: salmonella enterica subsp. enterica serovar typhimurium, read-out: FC
[8] = Genotoxicity in Salmonella typhimurium TA1535 harboring pSK1002 assessed as survival at 0.031 mg/ml in absence of Sprague-Dawley rat liver S9 fraction after by SOS/umu assay relative to control; assay type: toxicity, organism-based; settings: salmonella enterica subsp. enterica serovar typhimurium, read-out: Survival
[9] = Genotoxicity in Salmonella typhimurium TA1535 harboring pSK1002 assessed as umu gene induction at 0.031 mg/ml in absence of Sprague-Dawley rat liver S9 fraction after by SOS/umu assay relative to control; assay type: toxicity, organism-based; settings: salmonella enterica subsp. enterica serovar typhimurium, read-out: FC
[10] = Genotoxicity in Salmonella typhimurium TA1535 harboring pSK1002 assessed as umu gene induction at 0.031 mg/ml in presence of Sprague-Dawley rat liver S9 fraction after by SOS/umu assay relative to control; assay type: toxicity, organism-based; settings: salmonella enterica subsp. enterica serovar typhimurium, read-out: FC
[11] = Genotoxicity in Salmonella typhimurium TA1535 harboring pSK1002 assessed as survival at 0.016 mg/ml in absence of Sprague-Dawley rat liver S9 fraction after by SOS/umu assay relative to control; assay type: toxicity, organism-based; settings: salmonella enterica subsp. enterica serovar typhimurium, read-out: Survival
[12] = Genotoxicity in Salmonella typhimurium TA1535 harboring pSK1002 assessed as umu gene induction at 0.016 mg/ml in absence of Sprague-Dawley rat liver S9 fraction after by SOS/umu assay relative to control; assay type: toxicity, organism-based; settings: salmonella enterica subsp. enterica serovar typhimurium, read-out: FC
[13] = Genotoxicity in Salmonella typhimurium TA1535 harboring pSK1002 assessed as umu gene induction at 0.016 mg/ml in presence of Sprague-Dawley rat liver S9 fraction after by SOS/umu assay relative to control; assay type: toxicity, organism-based; settings: salmonella enterica subsp. enterica serovar typhimurium, read-out: FC
[14] = Genotoxicity in Salmonella typhimurium TA1535 harboring pSK1002 assessed as survival at 0.008 mg/ml in absence of Sprague-Dawley rat liver S9 fraction after by SOS/umu assay relative to control; assay type: toxicity, organism-based; settings: salmonella enterica subsp. enterica serovar typhimurium, read-out: Survival
[15] = Genotoxicity in Salmonella typhimurium TA1535 harboring pSK1002 assessed as survival at 0.008 mg/ml in presence of Sprague-Dawley rat liver S9 fraction after by SOS/umu assay relative to control; assay type: toxicity, organism-based; settings: salmonella enterica subsp. enterica serovar typhimurium, read-out: Survival
[16] = Genotoxicity in Salmonella typhimurium TA1535 harboring pSK1002 assessed as umu gene induction at 0.008 mg/ml in presence of Sprague-Dawley rat liver S9 fraction after by SOS/umu assay relative to control; assay type: toxicity, organism-based; settings: salmonella enterica subsp. enterica serovar typhimurium, read-out: FC
[17] = Genotoxicity in Salmonella typhimurium TA1535 harboring pSK1002 assessed as survival at 0.004 mg/ml in absence of Sprague-Dawley rat liver S9 fraction after by SOS/umu assay relative to control; assay type: toxicity, organism-based; settings: salmonella enterica subsp. enterica serovar typhimurium, read-out: Survival
[18] = Genotoxicity in Salmonella typhimurium TA1535 harboring pSK1002 assessed as umu gene induction at 0.004 mg/ml in absence of Sprague-Dawley rat liver S9 fraction after by SOS/umu assay relative to control; assay type: toxicity, organism-based; settings: salmonella enterica subsp. enterica serovar typhimurium, read-out: FC
[19] = Genotoxicity in Salmonella typhimurium TA1535 harboring pSK1002 assessed as survival at 0.002 mg/ml in absence of Sprague-Dawley rat liver S9 fraction after by SOS/umu assay relative to control; assay type: toxicity, organism-based; settings: salmonella enterica subsp. enterica serovar typhimurium, read-out: Survival
[20] = Genotoxicity in Salmonella typhimurium TA1535 harboring pSK1002 assessed as umu gene induction at 0.002 mg/ml in absence of Sprague-Dawley rat liver S9 fraction after by SOS/umu assay relative to control; assay type: toxicity, organism-based; settings: salmonella enterica subsp. enterica serovar typhimurium, read-out: FC
[21] = Genotoxicity in Salmonella typhimurium TA1535 harboring pSK1002 assessed as survival at 0.002 mg/ml in presence of Sprague-Dawley rat liver S9 fraction after by SOS/umu assay relative to control; assay type: toxicity, organism-based; settings: salmonella enterica subsp. enterica serovar typhimurium, read-out: Survival
[22] = Genotoxicity in Salmonella typhimurium TA1535 harboring pSK1002 assessed as umu gene induction at 0.002 mg/ml in presence of Sprague-Dawley rat liver S9 fraction after by SOS/umu assay relative to control; assay type: toxicity, organism-based; settings: salmonella enterica subsp. enterica serovar typhimurium, read-out: FC
[23] = Genotoxicity in Salmonella typhimurium TA1535 harboring pSK1002 assessed as survival at 0.001 mg/ml in absence of Sprague-Dawley rat liver S9 fraction after by SOS/umu assay relative to control; assay type: toxicity, organism-based; settings: salmonella enterica subsp. enterica serovar typhimurium, read-out: Survival
[24] = Genotoxicity in Salmonella typhimurium TA1535 harboring pSK1002 assessed as umu gene induction at 0.001 mg/ml in absence of Sprague-Dawley rat liver S9 fraction after by SOS/umu assay relative to control; assay type: toxicity, organism-based; settings: salmonella enterica subsp. enterica serovar typhimurium, read-out: FC
[25] = Genotoxicity in Salmonella typhimurium TA1535 harboring pSK1002 assessed as survival at 0.001 mg/ml in presence of Sprague-Dawley rat liver S9 fraction after by SOS/umu assay relative to control; assay type: toxicity, organism-based; settings: salmonella enterica subsp. enterica serovar typhimurium, read-out: Survival
[26] = Genotoxicity in Salmonella typhimurium TA1535 harboring pSK1002 assessed as umu gene induction at 0.001 mg/ml in presence of Sprague-Dawley rat liver S9 fraction after by SOS/umu assay relative to control; assay type: toxicity, organism-based; settings: salmonella enterica subsp. enterica serovar typhimurium, read-out: FC
[27] = Genotoxicity in Salmonella typhimurium TA1535 harboring pSK1002 assessed as survival at 0.125 mg/ml in absence of Sprague-Dawley rat liver S9 fraction after by SOS/umu assay relative to control; assay type: toxicity, organism-based; settings: salmonella enterica subsp. enterica serovar typhimurium, read-out: Survival
[28] = Genotoxicity in Salmonella typhimurium TA1535 harboring pSK1002 assessed as umu gene induction at 0.125 mg/ml in absence of Sprague-Dawley rat liver S9 fraction after by SOS/umu assay relative to control; assay type: toxicity, organism-based; settings: salmonella enterica subsp. enterica serovar typhimurium, read-out: FC
[29] = Genotoxicity in Salmonella typhimurium TA1535 harboring pSK1002 assessed as survival at 0.125 mg/ml in presence of Sprague-Dawley rat liver S9 fraction after by SOS/umu assay relative to control; assay type: toxicity, organism-based; settings: salmonella enterica subsp. enterica serovar typhimurium, read-out: Survival
[30] = Genotoxicity in Salmonella typhimurium TA1535 harboring pSK1002 assessed as umu gene induction at 0.125 mg/ml in presence of Sprague-Dawley rat liver S9 fraction after by SOS/umu assay relative to control; assay type: toxicity, organism-based; settings: salmonella enterica subsp. enterica serovar typhimurium, read-out: FC

Row | Compound | IC50 (Plasmodium falciparum [1]) | IC50 (Plasmodium falciparum [2]) | CC50 [3] | viability at 0.063 mg/ml [4] | fold induction at 0.063 mg/ml [5] | viability at 0.063 mg/ml [6] | fold induction at 0.063 mg/ml [7] | viability at 0.031 mg/ml [8] | fold induction at 0.031 mg/ml [9] | viability at 0.016 mg/ml [11] | fold induction at 0.016 mg/ml [12] | fold induction at 0.016 mg/ml [13] | viability at 0.008 mg/ml [14] | viability at 0.008 mg/ml [15] | fold induction at 0.008 mg/ml [16] | viability at 0.004 mg/ml [17] | fold induction at 0.004 mg/ml [18] | viability at 0.002 mg/ml [19] | fold induction at 0.002 mg/ml [20] | viability at 0.002 mg/ml [21] | also measured
1 | OC(CCN1CCN(C(c2ccccc2)c2ccccc2)CC1)c1ccc(F)c2ccccc12 (stereo unspecified) | 330 nM | 620 nM | 19900 nM | 141% | 0.8 | 91.9% | 1.5 | 107% | 1 | 86.3% | 1.4 | 0.7 | 80.6% | 143% | 0.4 | 69% | 1.3 | 77.8% | 0.8 | 114% | fold induction at 0.031 mg/ml [10]: 1.2; fold induction at 0.002 mg/ml [22]: 0.8; viability at 0.001 mg/ml [23]: 81%; fold induction at 0.001 mg/ml [24]: 0.6; viability at 0.001 mg/ml [25]: 108%; fold induction at 0.001 mg/ml [26]: 0.9
2 | N#Cc1ccc(N2CCC(NCCC(O)c3ccc(F)c4ccccc34)CC2)c(Cl)c1 (stereo unspecified) | 90 nM | 150 nM | 7950 nM | 55.4% | 0.3 | 82.8% | 0.2 | 42.2% | 0.5 | 36.8% | 0.6 | 0.6 | 33.7% | 35.1% | 1.1 | 32.2% | 1 | 117% | 1 | 148% | viability at 0.125 mg/ml [27]: 79.8%; fold induction at 0.125 mg/ml [28]: 0.1; viability at 0.125 mg/ml [29]: 134%; fold induction at 0.125 mg/ml [30]: 0.1; fold induction at 0.002 mg/ml [22]: 0.8; viability at 0.001 mg/ml [23]: 130%; fold induction at 0.001 mg/ml [24]: 1; viability at 0.001 mg/ml [25]: 154%; fold induction at 0.001 mg/ml [26]: 0.9
3 | N#Cc1ccc(N2CCC(NCCC(O)c3ccc(F)c4ccccc34)CC2)c(Br)c1 (stereo unspecified) | 70 nM | 220 nM | 9870 nM | 42.6% | 0.6 | 46.3% | 0.6 | 19.4% | 1.5 | 18.6% | 2.1 | 1.9 | 18.9% | 87.4% | 1 | 107% | 1.4 | 106% | 1.4 | 65.3% | fold induction at 0.031 mg/ml [10]: 1.2; fold induction at 0.002 mg/ml [22]: 0.8; viability at 0.001 mg/ml [23]: 104%; fold induction at 0.001 mg/ml [24]: 1.3; viability at 0.001 mg/ml [25]: 87.2%; fold induction at 0.001 mg/ml [26]: 0.9
